This passage reports EC50 results from BindingDB's records for doi:10.1021/jm000285q (Merck Research Laboratories, 2000).

The target of this assay is Insulin receptor (Homo sapiens, UniProt P06213). The assay can be described thus: Activation of human insulin receptor tyrosine kinase (IRTK). The procedure, abridged:
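CHO cells stably transfected with human insulin receptor, plated 150 000 cells/well for 24 h, serum-starved 2 h, then exposed to compound 20 min at 37 °C. Lysate IR captured on anti-IR antibody wells (16 h, 4 °C), kinase reaction 40 min at 25 °C, radioactivity on phosphocellulose filters. Activity as % of maximal response to 100 nM insulin.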

Insulin receptor, sequence (P06213 28-758 limits assumed): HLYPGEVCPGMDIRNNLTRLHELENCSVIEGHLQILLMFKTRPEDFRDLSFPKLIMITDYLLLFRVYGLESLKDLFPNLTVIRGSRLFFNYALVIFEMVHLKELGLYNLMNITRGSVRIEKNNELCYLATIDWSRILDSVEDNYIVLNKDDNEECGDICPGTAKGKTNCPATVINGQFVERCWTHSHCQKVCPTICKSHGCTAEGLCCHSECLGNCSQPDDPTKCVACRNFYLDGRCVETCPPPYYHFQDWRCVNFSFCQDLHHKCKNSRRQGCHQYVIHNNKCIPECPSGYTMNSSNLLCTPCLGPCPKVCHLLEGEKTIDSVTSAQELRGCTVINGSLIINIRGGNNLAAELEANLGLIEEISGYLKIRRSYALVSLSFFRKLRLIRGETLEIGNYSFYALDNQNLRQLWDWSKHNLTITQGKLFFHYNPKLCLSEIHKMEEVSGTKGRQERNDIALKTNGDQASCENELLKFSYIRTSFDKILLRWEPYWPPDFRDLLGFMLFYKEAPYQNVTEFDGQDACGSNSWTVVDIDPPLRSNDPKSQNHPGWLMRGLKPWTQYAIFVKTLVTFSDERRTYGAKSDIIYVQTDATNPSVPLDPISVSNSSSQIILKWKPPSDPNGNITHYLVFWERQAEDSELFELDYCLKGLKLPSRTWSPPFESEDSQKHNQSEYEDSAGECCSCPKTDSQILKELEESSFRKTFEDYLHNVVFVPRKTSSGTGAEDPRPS
Insulin receptor, sequence (P06213 763-1382 limits assumed): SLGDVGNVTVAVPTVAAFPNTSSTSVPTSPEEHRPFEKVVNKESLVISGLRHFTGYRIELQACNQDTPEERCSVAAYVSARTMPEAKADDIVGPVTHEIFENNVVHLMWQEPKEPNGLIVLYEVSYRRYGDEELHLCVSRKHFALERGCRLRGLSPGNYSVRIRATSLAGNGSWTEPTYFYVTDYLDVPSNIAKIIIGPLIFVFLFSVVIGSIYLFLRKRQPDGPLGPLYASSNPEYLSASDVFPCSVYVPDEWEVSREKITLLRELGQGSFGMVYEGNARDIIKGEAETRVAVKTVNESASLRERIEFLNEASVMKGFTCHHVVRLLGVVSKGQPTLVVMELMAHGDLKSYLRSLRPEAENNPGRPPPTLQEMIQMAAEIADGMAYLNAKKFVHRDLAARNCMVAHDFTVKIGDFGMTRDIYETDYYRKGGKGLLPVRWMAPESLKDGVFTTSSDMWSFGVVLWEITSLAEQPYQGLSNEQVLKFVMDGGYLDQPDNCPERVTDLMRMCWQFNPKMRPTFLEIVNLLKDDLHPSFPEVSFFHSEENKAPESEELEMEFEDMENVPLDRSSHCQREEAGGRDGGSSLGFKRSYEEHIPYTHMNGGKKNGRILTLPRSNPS

For orientation: EC50 means the concentration at which the effect is half-maximal. A high value points to a less potent agent. As for `O=C1C(=O)C(c2c[nH]c3ccccc23)C(=O)C(=O)C1c1ccccc1` (configuration not stated) [2,5-Dihydroxy-3-(1H-indol-3-yl)-6-phenyl-[1,4]benzoquinone], the EC50 came to 300 nM. As to `Cn1cc(C2C(=O)C(=O)C(c3ccccc3)C(=O)C2=O)c2ccccc21` (configuration not stated) [2,5-Dihydroxy-3-(1-methyl-1H-indol-3-yl)-6-phenyl-[1,4]benzoquinone], the EC50 turned out to be 300 nM.
